In brackets after ≈: the same amount, converted by molar mass. Activity calls are given as the source filed them. The calls are words filed in the database; no cut-off is given here.
Tests used:
[1] = target: T1, Acid ceramidase (Homo sapiens) (UniProt Q13510); experiment: Inhibition of ACDase in human MCF7 cell lysate using [9,10-3H] De-C16-Cer substrate at 50 uM after 1 hr by scintillation counting analysis; type: cell-free
T1 sequence (whole entry): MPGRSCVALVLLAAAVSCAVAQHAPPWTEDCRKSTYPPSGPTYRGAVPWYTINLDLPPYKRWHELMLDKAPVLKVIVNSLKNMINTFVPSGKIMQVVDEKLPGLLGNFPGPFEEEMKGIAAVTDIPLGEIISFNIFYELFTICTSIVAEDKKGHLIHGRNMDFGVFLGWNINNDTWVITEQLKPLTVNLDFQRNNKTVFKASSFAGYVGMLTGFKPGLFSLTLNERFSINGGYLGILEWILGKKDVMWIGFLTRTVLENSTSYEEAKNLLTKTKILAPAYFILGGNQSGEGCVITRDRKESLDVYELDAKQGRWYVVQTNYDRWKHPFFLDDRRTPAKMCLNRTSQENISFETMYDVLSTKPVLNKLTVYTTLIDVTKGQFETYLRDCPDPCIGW
In short: (§1)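 ACDase activity in MCF7 lysate (pH 4.5): [9,10-3H] D-e-C16-Cer and compound dried with 0.2% Triton X-100/0.4% cholate, then protein and 0.2 M acetate buffer with 0.5% Triton X-100 (pH 4.5) added; 1 h at 37 °C, stopped with Dole's solution; released [3H]palmitic acid scintillation-counted, pmol/mg protein/h, % control; duplicates.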

MCF7 [2] = experiment: Drug formation in human MCF7 cells treated with LCL596 up to 2 to 5 hrs by LC-MS/MS analysis; type: ADME, cell-based
In short: (§2)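 MCF7 cells (RPMI 1640, 10% FBS) treated with test compound or vehicle (ethanol) over a time course up to 24 h; after washing with cold PBS and scraping, pellets spiked with internal standards, lipids extracted (ethyl acetate/isopropanol/water) and compounds quantified by LC–MS/MS in positive MRM mode against calibration curves, normalized to lipid phosphate; duplicates.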

[3] = target: T1, Acid ceramidase (Homo sapiens); experiment: Inhibition of ACDase in human MCF7 cell lysate using [9,10-3H] De-C16-Cer substrate at 20 uM after 1 hr by scintillation counting analysis; type: cell-free; in short: as §1
MCF7 [4] = experiment: Induction in Cer level in human MCF7 cells at 10 uM after 1 hr by LC-MS/MS analysis; type: functional
In short: (§3)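 MCF7 cells treated 1 h with compound or ethanol vehicle; pellets spiked with internal standards, lipids extracted and Sph and total Cer quantified by LC–MS/MS in MRM mode, expressed as pmol per nmol lipid phosphate and as % of control; duplicates.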

[5] = Toxicity in rat; type: organism-based; conditions: in vivo
MCF7 [6] = experiment: Reduction in Sph level in human MCF7 cells at 10 uM after 1 hr by LC-MS/MS analysis; type: ADME, cell-based; conditions: MCF7, 1 h; in short: as §3
MCF7 [7] = experiment: Drug uptake in human MCF7 cells assessed as drug level at 10 uM after 24 hrs by LC-MS/MS analysis; type: ADME, cell-based; conditions: mcf7, 24 h; in short: as §2
[8] = target: T1, Acid ceramidase (Homo sapiens); experiment: Inhibition of ACDase in human MCF7 cells at 10 uM after 1 hr by cellular/scintillation counting analysis; type: cell-based
In short: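 MCF7 cells treated 1 h with compound or vehicle, washed in cold PBS and scraped; lysate ACDase activity then measured at pH 4.5 with [9,10-3H] D-e-C16-Cer, 1 h at 37 °C, released [3H]palmitic acid counted; pmol/mg protein/h, % control; quadruplicates.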

[9] = target: Neutral ceramidase (Homo sapiens) (UniProt Q9NR71); experiment: Inhibition of NCDase in human MCF7 cells assessed as release of [3H] palmitic acid at 10 uM after 1 hr
MCF7 [10] = experiment: Reduction in Sph level in human MCF7 cells at 1 uM after 5 hrs by LC-MS/MS analysis; type: ADME, cell-based; conditions: MCF7, 5 h
[11] = system: Alkaline ceramidase 2 (Homo sapiens); experiment: Inhibition of AlkCDase in human HeLa cells expressing […] assessed as fold increase in Sph level at 1 uM after 1 hr by LC-MS/MS analysis
[12] = system: Alkaline ceramidase 2 (Homo sapiens); experiment: Inhibition of AlkCDase in human HeLa cells expressing […] assessed as increase in Sph level at 10 uM after 1 hr by LC-MS/MS analysis
MCF7 [13] = experiment: Reduction in alpha-ACDase level in human MCF7 cells at 1 uM by Western blot analysis
[14] = target: Neutral ceramidase (Homo sapiens) (UniProt Q9NR71); experiment: Inhibition of NCDase in human HeLa cells expressing ASAH2 assessed as increase in Sph level at 10 uM after 1 hr by LC-MS/MS analysis; type: cell-based
In short: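 HeLa cells stably carrying ACER2, ASAH2 or empty vector, grown to 60% confluence, given tetracycline 5 ng/mL overnight, then treated 1 h with compound (1 or 10 µM) or ethanol; sphingolipids extracted and Sph measured by LC–MS/MS per nmol lipid phosphate, also given as Sph ratio of ACER2 or ASAH2 cells to vector cells.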

[15] = system: Alkaline ceramidase 2 (Homo sapiens); experiment: Inhibition of AlkCDase in human HeLa cells expressing […] assessed as fold increase in Sph level at 10 uM after 1 hr by LC-MS/MS analysis
[16] = target: T2, Sphingomyelin phosphodiesterase (Homo sapiens) (UniProt P17405); experiment: Inhibition of lysosomal ASMase activity in human MCF7 cells assessed as [methyl-14C]choline release at 1 uM after 1 hr; type: cell-based
T2 sequence (whole entry): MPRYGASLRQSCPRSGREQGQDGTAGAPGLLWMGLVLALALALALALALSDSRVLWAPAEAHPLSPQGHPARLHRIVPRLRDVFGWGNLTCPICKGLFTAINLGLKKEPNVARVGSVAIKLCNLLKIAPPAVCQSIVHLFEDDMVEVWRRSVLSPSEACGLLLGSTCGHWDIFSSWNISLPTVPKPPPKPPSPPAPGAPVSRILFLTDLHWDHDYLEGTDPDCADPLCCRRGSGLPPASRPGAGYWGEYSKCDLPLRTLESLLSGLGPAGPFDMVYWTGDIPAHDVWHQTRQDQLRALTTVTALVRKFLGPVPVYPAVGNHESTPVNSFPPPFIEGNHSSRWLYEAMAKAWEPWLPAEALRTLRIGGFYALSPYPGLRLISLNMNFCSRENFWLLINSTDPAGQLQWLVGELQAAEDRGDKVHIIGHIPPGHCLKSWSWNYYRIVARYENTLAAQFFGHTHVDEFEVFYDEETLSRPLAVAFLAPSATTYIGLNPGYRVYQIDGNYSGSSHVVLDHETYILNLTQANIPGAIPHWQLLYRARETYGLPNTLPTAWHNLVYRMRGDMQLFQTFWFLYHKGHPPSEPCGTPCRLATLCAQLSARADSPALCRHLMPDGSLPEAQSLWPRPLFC
In short: (§4)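 MCF7 cells treated 1 h with compound or vehicle, lysed in 0.2% Triton X-100/50 mm Tris-HCl pH 7.4 with EDTA and protease/phosphatase inhibitors; clarified lysate incubated with 100 µM porcine brain SM plus choline-[methyl-14C] SM in Triton micelles, 250 mM sodium acetate pH 5.0, 1.0 mM EDTA, 30 min at 37 °C; aqueous-phase 14C counted after Folch extraction; triplicates, % control.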

MCF7 [17] = experiment: Reduction in alpha-ACDase level in human MCF7 cells at 10 uM by scintillation counting analysis; type: functional, cell-based; conditions: in the assay text read “Western blot analysis” for “scintillation counting analysis”, TDE = time-dependent effect
In short: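 MCF7 cells treated 1 and 5 h with compound or vehicle; lysates (35 µg protein) run on SDS gels, blotted, probed with mouse monoclonal anti-ACDase and HRP secondary; bands of the cleaved alpha-ACDase chain quantified by densitometry, normalized to actin, % control.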

[18] = target: T2, Sphingomyelin phosphodiesterase (Homo sapiens); experiment: Inhibition of lysosomal ASMase activity in human MCF7 cells assessed as [methyl-14C]choline release at 10 uM after 1 hr; type: cell-based; in short: as §4
MCF7 [19] = experiment: Effect on lysosomal stability in human MCF7 cells assessed as recovery of Lysotracker Red uptake at 10 uM after 5 hrs by FACS analysis; type: functional, cell-based
In short: (§5)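 MCF7 cells seeded overnight, medium switched to 2% FBS with compound in ethanol or ethanol alone, 1 or 5 h at 37 °C, then Lysotracker Red DND-99 200 nM for 30 min at 37 °C. Cells trypsinized, washed and analysed by FACS (564–606 nm), at least 10,000 events per sample; lower fluorescence read as higher lysosomal pH; triplicates, % of control.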

MCF7 [20] = experiment: Reduction in Sph level in human MCF7 cells at 1 uM after 1 hr by LC-MS/MS analysis; type: ADME, cell-based; conditions: MCF7, 1 h, read-out: INH; in short: as §3
[21] = Solubility in water at 25 degC; type: physicochemical
MCF7 [22] = experiment: Drug formation in human MCF7 cells treated with LCL522 up to 2 to 5 hrs by LC-MS/MS analysis; type: ADME, cell-based; in short: as §2
MCF7 [23] = experiment: Reduction in Sph level in human MCF7 cells at 30 uM by LC-MS/MS analysis; type: functional, cell-based
[24] = target: T1, Acid ceramidase (Homo sapiens); conditions: MCF7, 50 uM
Acid ceramidase = target: T3, Acid ceramidase (Homo sapiens, UniProt Q13510); experiment: Inhibition of ACDase in human MCF7 cell lysate using [9,10-3H] De-C16-Cer substrate after 1 hr by scintillation counting analysis
T3 sequence (Q13510 whole entry): T1 sequence (whole entry)

[25] = system: Alkaline ceramidase 2 (Homo sapiens); experiment: Inhibition of AlkCDase in microsomes of human HeLa cells using D-e-C18:1-Cer substrate up to 250 uM after 30 mins
[26] = target: T1, Acid ceramidase (Homo sapiens); conditions: MCF7, 50 uM; remark: listed apart in the source
MCF7 [27] = experiment: Induction in Cer level in human MCF7 cells at 50 uM after 24 hrs hr by LC-MS/MS analysis; type: functional
MCF7 [28] = experiment: Reduction in Sph level in human MCF7 cells at 50 uM after 5 hrs by LC-MS/MS analysis; type: functional; conditions: MCF7, 5 h
MCF7 [29] = experiment: Reduction in Sph level in human MCF7 cells at 50 uM after 24 hrs by LC-MS/MS analysis; type: functional; conditions: MCF7, 24 h
MCF7 [30] = experiment: Induction in Cer level in human MCF7 cells at 50 uM after 1 hr by LC-MS/MS analysis; type: functional
[31] = target: T1, Acid ceramidase (Homo sapiens); conditions: MCF7, 50 uM; remark: listed apart in the source
MCF7 [32] = experiment: Effect on lysosomal stability in human MCF7 cells assessed as increase in Lysotracker Red uptake at 10 uM after 5 hrs by FACS analysis; type: ADME, cell-based; conditions: mcf7, 5 h; in short: as §5

Chain of Neutral ceramidase (Homo sapiens) (Q9NR71 whole entry): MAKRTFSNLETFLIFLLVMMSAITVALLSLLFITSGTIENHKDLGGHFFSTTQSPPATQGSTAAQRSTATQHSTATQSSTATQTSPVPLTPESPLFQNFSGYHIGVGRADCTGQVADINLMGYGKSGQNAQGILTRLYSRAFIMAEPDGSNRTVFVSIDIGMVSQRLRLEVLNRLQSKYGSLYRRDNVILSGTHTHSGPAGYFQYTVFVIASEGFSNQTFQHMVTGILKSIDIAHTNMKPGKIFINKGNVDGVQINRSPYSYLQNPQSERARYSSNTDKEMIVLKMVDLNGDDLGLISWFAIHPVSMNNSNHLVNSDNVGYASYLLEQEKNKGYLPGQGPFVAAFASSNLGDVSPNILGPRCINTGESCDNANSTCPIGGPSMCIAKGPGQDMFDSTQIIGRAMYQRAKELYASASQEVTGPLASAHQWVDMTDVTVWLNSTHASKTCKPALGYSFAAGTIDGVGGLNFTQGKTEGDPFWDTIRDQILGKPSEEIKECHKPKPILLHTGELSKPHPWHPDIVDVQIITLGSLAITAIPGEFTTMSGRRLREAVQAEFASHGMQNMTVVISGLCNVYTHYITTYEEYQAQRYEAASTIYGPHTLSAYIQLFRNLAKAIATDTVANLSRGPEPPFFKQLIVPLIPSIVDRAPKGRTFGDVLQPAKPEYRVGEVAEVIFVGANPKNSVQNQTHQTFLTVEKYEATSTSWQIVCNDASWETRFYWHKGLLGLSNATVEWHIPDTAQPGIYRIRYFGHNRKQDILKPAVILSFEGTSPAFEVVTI

Compound | inhibition [1] | inhibition [3] | Activity (MCF7 [4]) | LD50 [5] [mg/kg] | inhibition at 10 µM (MCF7 [6]) [%] | Drug uptake (MCF7 [7]) | inhibition [8] | Activity (MCF7 [19]) | solubility [21] [mg/mL] | Drug metabolism (MCF7 [22]) | further results
CCCCCCCCCCCCCC(=O)N[C@H](CO)[C@H](OC(=O)CN(C)C)c1ccc([N+](=O)[O-])cc1.Cl | Active | Active | inactive | 3900 | 60 | Active | Active | – | – | – | Drug metabolism (MCF7 [2]): metabolite_detected
CCCCCCCCCCCCCC(=O)N[C@H](COC(=O)CN(C)C)[C@H](OC(=O)CN(C)C)c1ccc([N+](=O)[O-])cc1.Cl | Active | Active | 130% | 3900 | 97 | 27% | Active | Active | 430 | – | inhibition [9]: inactive; inhibition at 1 µM (MCF7 [10]): 50%; fold change (FC) [11]: 2; inhibition [12]: Active; Activity (MCF7 [13]): inactive; inhibition [14]: inactive; fold change (FC) [15]: 5; inhibition [16]: 30%; inhibition (MCF7 [17]): tde; inhibition [18]: 85%; inhibition at 1 µM (MCF7 [20]): 80%
CCCCCCCCCCCCCC(=O)N[C@H](CO)[C@H](O)c1ccc([N+](=O)[O-])cc1 | 95% | – | – | – | – | – | Active | inactive | 0.008 (≈ 18.9 µM) | metabolite_detected | inhibition (MCF7 [23]): Active; inhibition [24]: 40%; IC50 (Acid ceramidase): 27.7 µM; inhibition [25]: inactive; inhibition [26]: 20%; Activity (MCF7 [27]): 270%; inhibition at 50 µM (MCF7 [28]): 70%; inhibition at 50 µM (MCF7 [29]): 40%; Activity (MCF7 [30]): 140%; inhibition [31]: 50%
CCCCCCCCCCCCCC(=O)N[C@H](COC(=O)CN(C)C)[C@H](O)c1ccc([N+](=O)[O-])cc1.Cl | Active | Active | inactive | 3900 | 60 | Active | Active | – | – | metabolite_detected | Activity (MCF7 [32]): 180%
